Test results reported in ChEMBL document CHEMBL4364248, “Discovery of 1,2,4-oxadiazole-Containing hydroxamic acid derivatives as histone deacetylase inhibitors potential application in cancer therapy” (Eur J Med Chem, 2019).

Assays:
[1] = Oral bioavailability in Sprague-Dawley rat at 5 mg/kg measured upto 24 hrs by LC-MS/MS analysis; format: ADME, organism-based; conditions: in vivo
In short: (§1)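 SD rats (200-250 g), six per time point, given 5 mg/kg as a tail-vein bolus or orally. Blood was taken by cardiac puncture before dosing and at 5, 15, 30, 45 min and 1, 2, 4, 6, 8, 10, 12 and 24 h. Plasma was spun at 4000 g for 15 min at 4 °C and stored at -80 °C. Analysis was LC-MS/MS with multiple-reaction monitoring, followed by noncompartmental analysis.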

MDA-MB-231 = test: Antiproliferative activity against human MDA-MB-231 cells after 72 hrs by MTT assay; format: functional, cell-based; conditions: MDA-MB-231, 72 h
JeKo-1 = test: Cell cycle arrest in human JeKo1 cells assessed as accumulation at G1 phase at 10 nM after 24 hrs by propidium iodide staining based flow cytometric analysis (reference value: 63.16 %); format: functional
[2] = target: Protein deacetylase HDAC6 (Homo sapiens, UniProt Q9UBN7); test: Inhibition of recombinant full length HDAC6 (unknown origin) using Ac-peptide-AMC as substrate after 1 hr by fluorescence assay
[3] = AUC ( 0 to t) in Sprague-Dawley rat at 5 mg/kg, iv measured upto 24 hrs by LC-MS/MS analysis; format: ADME, organism-based; parameters: dose 5 mg/kg, time < 24 hr, route intravenous; conditions: in vivo; in short: as §1
HCT-116 = test: Antiproliferative activity against human HCT116 cells after 72 hrs by MTT assay; format: functional, cell-based; conditions: HCT-116, 72 h
Histone deacetylase 5 = Histone deacetylase 5 (Homo sapiens, UniProt Q9UQL6); test: Inhibition of recombinant full length N-terminal GST-tagged human HDAC5 expressed in baculovirus infected Sf9 cells using Ac-peptide-AMC as substrate after 1 hr by fluorescence assay
[4] = Toxicity in NOD/SCID mouse xenografted with human Daudi cells at 10 mg/kg, iv treated on day 1,3 and 5 per week and measured for every 2 days; format: organism-based; conditions: in vivo, 48 h
In short: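 Female NOD/SCID mice (5–6 weeks) bearing s.c. Daudi xenografts, six per group. Dosing was 10 mg/kg i.v. or 20 mg/kg p.o. in 8% HP-β-CD on days 1, 3 and 5 weekly. Behaviour was observed, and organ tissues were collected at sacrifice for H&E staining.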

Sequence of Histone deacetylase 5 (Q9UQL6 whole entry): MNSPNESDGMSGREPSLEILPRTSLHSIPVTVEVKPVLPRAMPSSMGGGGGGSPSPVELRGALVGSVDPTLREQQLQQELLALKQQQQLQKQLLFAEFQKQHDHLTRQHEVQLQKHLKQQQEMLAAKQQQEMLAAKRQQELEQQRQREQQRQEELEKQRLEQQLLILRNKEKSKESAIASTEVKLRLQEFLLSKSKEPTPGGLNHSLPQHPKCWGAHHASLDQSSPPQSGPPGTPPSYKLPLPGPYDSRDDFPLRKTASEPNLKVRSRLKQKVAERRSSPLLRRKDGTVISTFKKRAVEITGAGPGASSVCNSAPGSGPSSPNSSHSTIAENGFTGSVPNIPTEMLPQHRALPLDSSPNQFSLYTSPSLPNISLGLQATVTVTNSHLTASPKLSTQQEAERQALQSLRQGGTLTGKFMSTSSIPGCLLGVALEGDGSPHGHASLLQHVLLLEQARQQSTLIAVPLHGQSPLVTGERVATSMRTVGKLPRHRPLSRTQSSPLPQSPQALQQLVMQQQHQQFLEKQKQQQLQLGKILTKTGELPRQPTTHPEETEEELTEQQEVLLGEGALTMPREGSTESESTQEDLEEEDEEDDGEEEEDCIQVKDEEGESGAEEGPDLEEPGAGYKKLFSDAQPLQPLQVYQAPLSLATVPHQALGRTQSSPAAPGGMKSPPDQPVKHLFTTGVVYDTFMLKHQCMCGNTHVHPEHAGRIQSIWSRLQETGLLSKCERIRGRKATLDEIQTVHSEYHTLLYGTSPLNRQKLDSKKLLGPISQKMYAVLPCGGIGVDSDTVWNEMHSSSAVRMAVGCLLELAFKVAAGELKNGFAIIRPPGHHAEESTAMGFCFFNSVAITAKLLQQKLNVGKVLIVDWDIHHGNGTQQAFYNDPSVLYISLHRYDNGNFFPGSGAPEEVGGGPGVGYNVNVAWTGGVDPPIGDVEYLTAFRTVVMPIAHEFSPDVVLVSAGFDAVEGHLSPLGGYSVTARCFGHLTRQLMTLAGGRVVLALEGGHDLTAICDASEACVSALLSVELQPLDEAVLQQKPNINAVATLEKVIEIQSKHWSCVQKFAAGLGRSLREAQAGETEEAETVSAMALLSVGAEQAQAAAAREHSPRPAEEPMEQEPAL
Sequence of Protein deacetylase HDAC6 (Q9UBN7 whole entry): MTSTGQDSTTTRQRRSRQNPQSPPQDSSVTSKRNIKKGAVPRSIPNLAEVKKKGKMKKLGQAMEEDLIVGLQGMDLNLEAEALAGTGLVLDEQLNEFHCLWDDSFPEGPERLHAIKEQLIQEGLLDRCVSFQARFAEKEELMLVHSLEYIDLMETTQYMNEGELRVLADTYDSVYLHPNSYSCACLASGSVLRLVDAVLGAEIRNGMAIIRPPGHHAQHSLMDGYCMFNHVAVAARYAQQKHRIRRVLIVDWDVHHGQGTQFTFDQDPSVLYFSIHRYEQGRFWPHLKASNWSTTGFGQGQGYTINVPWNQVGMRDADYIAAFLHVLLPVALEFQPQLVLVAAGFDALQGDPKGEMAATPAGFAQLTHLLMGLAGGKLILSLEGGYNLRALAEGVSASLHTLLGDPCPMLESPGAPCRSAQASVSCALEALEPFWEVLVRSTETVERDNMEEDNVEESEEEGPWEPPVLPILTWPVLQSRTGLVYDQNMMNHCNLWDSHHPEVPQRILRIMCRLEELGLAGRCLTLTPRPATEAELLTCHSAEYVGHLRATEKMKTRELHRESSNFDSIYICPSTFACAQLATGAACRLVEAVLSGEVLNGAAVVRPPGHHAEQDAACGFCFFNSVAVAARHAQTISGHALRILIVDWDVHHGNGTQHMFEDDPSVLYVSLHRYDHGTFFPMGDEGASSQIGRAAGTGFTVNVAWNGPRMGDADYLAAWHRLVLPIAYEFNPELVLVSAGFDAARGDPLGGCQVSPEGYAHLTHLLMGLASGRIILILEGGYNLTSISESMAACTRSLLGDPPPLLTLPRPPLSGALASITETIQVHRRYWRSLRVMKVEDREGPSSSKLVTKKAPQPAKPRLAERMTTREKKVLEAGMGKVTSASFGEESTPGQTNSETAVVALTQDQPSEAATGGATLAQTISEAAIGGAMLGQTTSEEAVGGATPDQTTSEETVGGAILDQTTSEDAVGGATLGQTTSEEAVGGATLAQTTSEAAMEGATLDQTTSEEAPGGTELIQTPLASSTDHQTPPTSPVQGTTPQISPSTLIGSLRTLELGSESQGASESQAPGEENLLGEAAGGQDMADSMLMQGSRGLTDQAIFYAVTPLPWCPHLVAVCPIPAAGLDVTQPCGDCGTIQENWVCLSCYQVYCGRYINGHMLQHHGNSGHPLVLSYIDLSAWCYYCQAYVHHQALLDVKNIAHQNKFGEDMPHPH

bioavailability [1]: 53.5% | IC50 (MDA-MB-231): 25.6 nM | IC50 [2]: 56 nM | AUC(0-t) at 24 h [3]: 433 ng·h/mL | IC50 (HCT-116): 16 nM | IC50 (Histone deacetylase 5): 540 nM
SMILES: Cc1ccc(CN2CCC(c3noc(CN(C)c4ncc(C(=O)NO)cn4)n3)CC2)cc1
Activity (JeKo-1): 66.88% | Activity [4]: Non-Toxic
